Sampled rows, rich in hits. Any-hit rate of the full collection: about 3%.
HSF-1 act: increases HSF-1 driven luciferase reporter signal; activation, % at 9 µM; NIH3T3-HGL HSF-1 luciferase reporter, MG132, 8 h; 100% = twice DMSO control signal; AID 504408; 300,000 tested, 1.7% active;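 active = mean replicate activation of at least 50% with a set share of replicates each reaching 50%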;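 note: 0% = median of the neutral control wells and 100% = twice that signal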
PfHsp90 set2: growth inhibition of yeast expressing Plasmodium Hsp90 | 310,000 tested, 0.32% active | S. cerevisiae expressing PfHsp90, BacTiter-Glo ATP, 48 h; yeast lacking PDR1 and PDR3 efflux regulators | inhibition, % at 9.4 µM;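 active = every replicate shows inhibition above about 80%, whatever the replicate mean, limit read from the data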;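 note: 0% = DMSO neutral controls and 100% = 20 µM radicicol positive controls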
PvdQ acylase: blocks Pseudomonas aeruginosa PvdQ acylase activity | purified PvdQ acylase, fluorescence plate reader | inhibition, % at 10 µM | 340,000 tested, 0.063% active; in the data active = inhibition above about 30%, passing the limit was not always enough;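 note: 0% = vehicle neutral wells and 100% = reference inhibitor wells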
CaV13 ICDI inh: Primary screen for inhibitors of IQ motif and Ca2+-dependent inactivation inhibitor domain binding in CACNA1D, Förster resonance energy transfer in living cells, …; HEK cells, CFP/YFP FRET ICDI-IQ, plate reader, 10 min; percent FRET-ratio fall versus neutral wells; inhibition, % at 12.3 µM; 340,000 tested, 0.098% active; AID 743397;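 active = mean replicate inhibition of at least 30% and at least 1% of replicates passing that level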;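 note: 0% = median of the neutral control wells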
N-glyco inh: N-linked glycosylation inhibition; D54 ERlucT glycosylation luciferase reporter, 24 h; percent of 100 nM tunicamycin response; reporter increase, % at 12.5 µM; 360,000 tested, 0.23% active; AID 588692;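 active = mean luciferase reporter signal, scaled so untreated is 0 and the glycosylation-blocking control 100, at or above a set limit in every replicate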;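 note: luciferase carries N-glycosylation sites so blocking glycosylation raises the light; 0% = median of neutral control wells and 100% = median of 100 nM tunicamycin wells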
T cruzi inh: blocks replication of Trypanosoma cruzi | T. cruzi beta-gal in NIH3T3, luminescence, 90 h | inhibition, % (concentration not given with the values) | 300,000 tested, 1.4% active;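 active = mean inhibition across valid replicates above about 55%, limit read from the data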;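 note: signal also drops with host cell toxicity which is not excluded here; 0% = plate median of DMSO wells and 100% = zero luminescence signal; higher percent means less beta-gal luminescence so fewer parasites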
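compound dosing = single 50 nL compound addition per well in DMSO | material = NIH/3T3 host cells with β-galactosidase reporter T. cruzi | input = 5,000 host fibroblasts per well | timing = ≥90 h infection period, 3 h prior cell attachment | read-out basis = percent inhibition of parasite-derived β-gal signal | detection = GalScreen β-gal luminescence, detergent lysis, 60 min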
The depositor's hits bear a star.

How did CC(C)NC(=O)c1sc2nc3c(c(-c4cccs4)c2c1N)CN(C)CC3 do in these assays?
HSF-1 act: -9.9; PfHsp90 set2: 0.8; PvdQ acylase: -8.4; N-glyco inh: 1.3; T cruzi inh: 56.5*

What do the screens show for `COc1cccc(NC(=O)Cn2nnc(C(=O)Nc3ccccc3)c2N)c1`?
HSF-1 act: -11.1; PvdQ acylase: -14.6; CaV13 ICDI inh: -3.8; N-glyco inh: -1.0; T cruzi inh: 9.6

What do the screens show for `N/C(=N\OC(=O)C1CCCCC1)c1ccc(Br)cc1`?
HSF-1 act: 57.3*; PfHsp90 set2: 3.8; PvdQ acylase: 21.9; CaV13 ICDI inh: -3.0; N-glyco inh: -1.2; T cruzi inh: -17.2

How did C[C@@H]1CN([C@@H](C)CO)C(=O)CCCn2cc(nn2)CO[C@H]1CN(C)C(=O)C1CCCCC1 do in these assays?
CaV13 ICDI inh: -4.1

What do the screens show for `COCCNC(=O)C(c1ccncc1)N(C(=O)c1sc(C)nc1C)c1cccc(C)c1` (centres undefined)?
HSF-1 act: 74.6*; PfHsp90 set2: 10.3; PvdQ acylase: 0.9; CaV13 ICDI inh: -5.8; N-glyco inh: 1.3; T cruzi inh: 2.5

How did O=C(COc1cc(Cl)c(Cl)cc1Cl)Nc1ccncc1 do in these assays?
HSF-1 act: 20.6; PvdQ acylase: -9.3; CaV13 ICDI inh: -4.6; N-glyco inh: -3.5; T cruzi inh: -0.9

What do the screens show for `Cc1cc(C)cc(N=c2c([N+](=O)[O-])nn(-c3ccc(Cl)cc3)n2O)c1`?
HSF-1 act: 7.3; PfHsp90 set2: 8.6; PvdQ acylase: 3.9; CaV13 ICDI inh: -2.1; N-glyco inh: -2.2; T cruzi inh: 59.2*

Results for CC1CCN(c2ccc(C(=O)NCc3cccs3)cn2)CC1 ?
HSF-1 act: 51.9*; PfHsp90 set2: 29.0; PvdQ acylase: -4.9; CaV13 ICDI inh: -8.3; N-glyco inh: -3.5; T cruzi inh: 6.5

How did Cc1ccc(NC(=O)NC(=S)NC(=O)c2ccccc2)cc1 do in these assays?
HSF-1 act: 54.2*; PfHsp90 set2: -2.8; PvdQ acylase: -8.6; CaV13 ICDI inh: -3.9; N-glyco inh: 0.4; T cruzi inh: -2.5

Results for C=CCSc1n[nH]c(-c2ccc(OCCCC)cc2)n1 ?
HSF-1 act: 65.6*; PvdQ acylase: 4.8; CaV13 ICDI inh: -7.0; N-glyco inh: 0.9; T cruzi inh: 24.8

Results for COc1cccc(CC2(CO)CCCN(Cc3ccc(CO)o3)C2)c1 (centres undefined) ?
HSF-1 act: -6.2; PfHsp90 set2: -13.8; PvdQ acylase: -8.0; CaV13 ICDI inh: -7.6; N-glyco inh: 2.7; T cruzi inh: -17.5

What do the screens show for `C[C@H]1COc2cccc(NCCO)c2S(=O)(=O)N1`?
CaV13 ICDI inh: -8.8

How did Cn1cc([N+](=O)[O-])c(C(=O)Nc2sc3c(c2C#N)CCC3)n1 do in these assays?
HSF-1 act: 189.9*; PfHsp90 set2: 16.3; PvdQ acylase: -8.2; CaV13 ICDI inh: -4.2; N-glyco inh: -19.4; T cruzi inh: -31.1

Results for O=C(/C=C/NNC(=O)c1ccccc1)c1ccc(Br)cc1 ?
HSF-1 act: 60.3*; PfHsp90 set2: -5.2; PvdQ acylase: -5.9; N-glyco inh: -1.9; T cruzi inh: 5.5

What do the screens show for `O=C(NC(=S)Nc1ccccc1O)c1ccc(Cl)cc1Cl`?
HSF-1 act: 75.9*; PfHsp90 set2: -2.4; PvdQ acylase: -17.3; CaV13 ICDI inh: -6.1; N-glyco inh: -2.4; T cruzi inh: -0.6

How did COC(=O)[C@]12C[C@H](CC(=O)N3CCN(C(=O)C4CC4)CC3)C(=O)N(Cc3ccccc3)C1=C[C@H](C(C)(C)C)O[C@@H]2C do in these assays?
CaV13 ICDI inh: -9.3

What do the screens show for `Cc1ccccc1S(=O)(=O)NC(=O)C1(C)CCN1C(=O)CC(c1ccccc1)c1ccccc1` (centres undefined)?
CaV13 ICDI inh: -8.2; N-glyco inh: -2.5

Assay outcomes deposited in PubChem by Broad Institute.
